Experimental data published in ChEMBL document CHEMBL1123312, “In the search for new anticancer drugs. 17. Linear and cyclic polyether analogues of N,N:N',N':N'',N''-tri-1,2-ethanediylphosphoric triamide and N,N:N',N':N'',N''-tri-1,2-ethanediylphosphorothioic triamide” (J Med Chem, 1986).
Values joined by “and” are separate entries in the source; they are usually repeats but may differ in a detail not shown here. Equal entries are not always repeated.

Tests used:
[1] = system: Mus musculus; assay: Percentage increase in life span when the compound was administered intraperitoneally at dose of 60 mg/Kg in P388 leukemia in CDF1 mice was determined; assay type: functional; conditions: P388, ip
In short: (§1)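 CD2F1 male mice, 19–22 g, in groups of six, inoculated ip with 10⁶ P388 cells on day 0. Dosed ip once daily for 9 days from day 1, in saline, or for linear polyethers in aqueous 2% Tween 80. Deaths and survivors were recorded to 30 days, some to 60. T/C is mean survival, treated vs tumour-bearing control. %ILS = [(T−C)/C]×100. Average day-5 weight change was taken as toxicity.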

[2] = system: Mus musculus; assay: Anticancer activity against P388 leukemia in CD2F1 male mice expressed as Average % weight change on day 5 as a measure of toxicity was reported at a dose of 20 mg/kg/day.; assay type: functional; in short: as §1
[3] = system: Mus musculus; assay: Percentage increase in life span when the compound was administered intraperitoneally at dose of 20 mg/Kg in P388 leukemia in CDF1 mice was determined; assay type: functional; conditions: P388, ip; in short: as §1
[4] = system: Mus musculus; assay: Anticancer activity against P388 leukemia in CD2F1 male mice expressed as Average % weight change on day 5 as a measure of toxicity was reported at a dose of 60 mg/kg/day.; assay type: functional; in short: as §1
[5] = system: Mus musculus; assay: Compound was evaluated for the anticancer activity against P388 leukemia in CD2F1 male mice at a dose of 60 mg/kg/after 30 days; 0/6; assay type: functional; in short: as §1
[6] = partition coefficient with the use of 1-octanol / water solvent system; assay type: physicochemical
In short: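 4 mL of 10 mM aqueous compound was stirred vigorously with 2 mL 1-octanol for 5 min at 25 °C. The aqueous layer was analysed by ³¹P NMR, and signal intensity (peak height × width at half-height) gave concentrations in each phase. P = [octanol]/[water].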

[7] = system: Mus musculus; assay: Compound was evaluated for the anticancer activity against P388 leukemia in CD2F1 male mice at a dose of 20 mg/kg/after 30 days; 0/6; assay type: functional
[8] = system: Mus musculus; assay: Anticancer activity against P388 leukemia in CD2F1 male mice by 60 mg/kg/day.; assay type: functional; in short: as §1
[9] = system: Mus musculus; assay: Compound was evaluated for the anticancer activity against P388 leukemia in CD2F1 male mice at a dose of 10 mg/kg/after 30 days; 0/6; assay type: functional; in short: as §1
[10] = system: Mus musculus; assay: Compound was evaluated for the anticancer activity against P388 leukemia in CD2F1 male mice at a dose of 30 mg/kg/day.; assay type: functional; in short: as §1
[11] = system: Mus musculus; assay: Anticancer activity against P388 leukemia in CD2F1 male mice expressed as Average % weight change on day 5 as a measure of toxicity was reported at a dose of 40 mg/kg/day.; assay type: functional; in short: as §1
[12] = system: Mus musculus; assay: Anticancer activity against P388 leukemia in CD2F1 male mice expressed as Average % weight change on day 5 as a measure of toxicity was reported at a dose of 5 mg/kg/day.; assay type: functional; in short: as §1
[13] = system: Mus musculus; assay: Percentage increase in life span when the compound was administered intraperitoneally at dose of 125 mg/Kg in P388 leukemia in CDF1 mice was determined; assay type: functional; conditions: P388, ip; in short: as §1
[14] = system: Mus musculus; assay: Anticancer activity against P388 leukemia in CD2F1 male mice by 20 mg/kg/day.; assay type: functional; in short: as §1
[15] = system: Mus musculus; assay: Anticancer activity against P388 leukemia in CD2F1 male mice expressed as Average % weight change on day 5 as a measure of toxicity was reported at a dose of 90 mg/kg/day.; assay type: functional; in short: as §1
[16] = system: Mus musculus; assay: Percentage increase in life span when the compound was administered intraperitoneally at dose of 40 mg/Kg in P388 leukemia in CDF1 mice was determined; assay type: functional; conditions: P388, ip; in short: as §1
[17] = system: Mus musculus; assay: Percentage increase in life span when the compound was administered intraperitoneally at dose of 10 mg/Kg in P388 leukemia in CDF1 mice was determined; assay type: functional; conditions: P388, ip; in short: as §1
[18] = system: Mus musculus; assay: Percentage increase in life span when the compound was administered intraperitoneally at dose of 90 mg/Kg in P388 leukemia in CDF1 mice was determined; assay type: functional; conditions: P388, ip; in short: as §1
[19] = system: Mus musculus; assay: Compound was evaluated for the anticancer activity against P388 leukemia in CD2F1 male mice at a dose of 60 mg/kg/after 30 days; 3/6; assay type: functional; in short: as §1
[20] = system: Mus musculus; assay: Compound was evaluated for the anticancer activity against P388 leukemia in CD2F1 male mice at a dose of 60 mg/kg/after 60 days; 1/6; assay type: functional; in short: as §1
[21] = system: Mus musculus; assay: Compound was evaluated for the anticancer activity against P388 leukemia in CD2F1 male mice at a dose of 40 mg/kg/day.; assay type: functional; conditions: at 40 mg/kg/day
[22] = system: Mus musculus; assay: Compound was evaluated for the anticancer activity against P388 leukemia in CD2F1 male mice at a dose of 90 mg/kg/day.; assay type: functional; in short: as §1
[23] = system: Mus musculus; assay: Anticancer activity against P388 leukemia in CD2F1 male mice expressed as Average % weight change on day 5 as a measure of toxicity was reported at a dose of 30 mg/kg/day.; assay type: functional; in short: as §1
[24] = system: Mus musculus; assay: Percentage increase in life span when the compound was administered intraperitoneally at dose of 30 mg/Kg in P388 leukemia in CDF1 mice was determined; assay type: functional; conditions: P388, ip; in short: as §1
[25] = system: Mus musculus; assay: Compound was evaluated for the anticancer activity against P388 leukemia in CD2F1 male mice at a dose of 125 mg/kg/after 30 days; 0/6; assay type: functional; in short: as §1
[26] = system: Mus musculus; assay: Percentage increase in life span when the compound was administered intraperitoneally at dose of 5 mg/Kg in P388 leukemia in CDF1 mice was determined; assay type: functional; conditions: P388, ip; in short: as §1
[27] = system: Mus musculus; assay: Compound was evaluated for the anticancer activity against P388 leukemia in CD2F1 male mice at a dose of 30 mg/kg/after 30 days; 0/6; assay type: functional; in short: as §1
[28] = system: Mus musculus; assay: Anticancer activity against P388 leukemia in CD2F1 male mice expressed as Average % weight change on day 5 as a measure of toxicity was reported at a dose of 10 mg/kg/day.; assay type: functional; in short: as §1
[29] = system: Mus musculus; assay: Compound was evaluated for the anticancer activity against P388 leukemia in CD2F1 male mice at a dose of 40 mg/kg/after 30 days; 0/6; assay type: functional
[30] = system: Mus musculus; assay: Compound was evaluated for the anticancer activity against P388 leukemia in CD2F1 male mice at a dose of 6 mg/kg/after 30 days; 0/6
[31] = system: Mus musculus; assay: Anticancer activity against P388 leukemia in CD2F1 male mice expressed as Average % weight change on day 5 as a measure of toxicity was reported at a dose of 125 mg/kg/day.; assay type: functional; in short: as §1
[32] = system: Mus musculus; assay: Compound was evaluated for the anticancer activity against P388 leukemia in CD2F1 male mice at a dose of 90 mg/kg/after 60 days; 5/6; assay type: functional; in short: as §1
[33] = system: Mus musculus; assay: Compound was evaluated for the anticancer activity against P388 leukemia in CD2F1 male mice at a dose of 90 mg/kg/after 30 days; 6/6; assay type: functional; in short: as §1
[34] = system: Mus musculus; assay: Compound was evaluated for the anticancer activity against P388 leukemia in CD2F1 male mice at a dose of 10 mg/kg/day.; assay type: functional; in short: as §1
[35] = system: Mus musculus; assay: Anticancer activity against P388 leukemia in CD2F1 male mice expressed as Average % weight change on day 5 as a measure of toxicity was reported at a dose of 200 mg/kg/day.; assay type: functional
In short: (§2)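 Positive-control arm of the NCI P388 protocol in CD2F1 male mice, groups of six, inoculated ip with 10⁶ cells on day 0. A single 200 mg/kg per day dose was given on day 1. Survival was followed to 30 days, with T/C and %ILS from mean survival times and day-5 average weight change as toxicity.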

[36] = system: Mus musculus; assay: Percentage increase in life span when the compound was administered intraperitoneally at dose of 200 mg/Kg in P388 leukemia in CDF1 mice was determined; assay type: functional; conditions: P388, ip; in short: as §2
[37] = system: Mus musculus; assay: Anticancer activity against P388 leukemia in CD2F1 male mice. Number of survivors vs number of treated animals after 30 days were reported at a dose of 200 mg/kg/day; 0/6; assay type: functional; in short: as §2
[38] = system: Mus musculus; assay: Compound was evaluated for the anticancer activity against P388 leukemia in CD2F1 male mice at a dose of 200 mg/kg/day.; assay type: functional; in short: as §2
[39] = system: Mus musculus; assay: Percentage increase in life span when the compound was administered intraperitoneally at dose of 6 mg/Kg in P388 leukemia in CDF1 mice was determined; assay type: functional; conditions: P388, ip; in short: as §1
[40] = system: Mus musculus; assay: Compound was evaluated for the anticancer activity against P388 leukemia in CD2F1 male mice at a dose of 60 mg/kg/after 60 days; 0/6; assay type: functional; in short: as §1
[41] = system: Mus musculus; assay: Anticancer activity against P388 leukemia in CD2F1 male mice expressed as Average % weight change on day 5 as a measure of toxicity was reported at a dose of 6 mg/kg/day.; assay type: functional; in short: as §1
[42] = system: Mus musculus; assay: Compound was evaluated for the anticancer activity against P388 leukemia in CD2F1 male mice at a dose of 6 mg/kg/day.; assay type: functional; conditions: at 6 mg/kg/day
[43] = system: Mus musculus; assay: Compound was evaluated for the anticancer activity against P388 leukemia in CD2F1 male mice at a dose of 5 mg/kg/after 30 days; 1/6; assay type: functional

S=P(N1CCOCCOCCOCCOCC1)(N1CC1)N1CC1 gave an ILS at 60 mg/kg [1] of 80%, a Weight change [2] of 7.9% and an ILS at 20 mg/kg [3] of 24%. It also gave a Weight change [4] of -6.4%, a Survivors [5] of 0 and a Partition coefficient [6] of 2.6. The Survivors [7] was 0 and the T/C [8] was 180% and 80%.
For C1COCCOCCOCCOCCN1, the ILS at 60 mg/kg [1] was 0%, the Weight change [2] was 8.3% and the ILS at 20 mg/kg [3] was 2%. For the same molecule, the Weight change [4] was 7.9%, the Survivors [5] was 0 and the Survivors [7] was 0.
In the case of O=P(N1CCOCCOCCOCCOCC1)(N1CC1)N1CC1, the Survivors [9] is reported as 0, the T/C [10] is reported as 222% and 122% and the ILS at 60 mg/kg [1] is reported as 229%. It also gave a Weight change [11] of -6.8%, a Weight change [12] of 3.3% and an ILS at 125 mg/kg [13] of -13%. The T/C [14] was 199% and 99%, the Weight change [2] was -2% and the Weight change [15] was -1.8%. The ILS at 40 mg/kg [16] was 137%, the ILS at 20 mg/kg [3] was 99% and the ILS at 10 mg/kg [17] was 66%. The ILS at 90 mg/kg [18] was 287%, the Survivors [19] was 3 and the Survivors [20] was 1. The T/C [21] was 237% and 137%, the T/C [22] was 387% and 287% and the Weight change [4] was -4.4%. It also gave a Weight change [23] of 0%, an ILS at 30 mg/kg [24] of 122% and a Survivors [25] of 0. It also gave an ILS at 5 mg/kg [26] of 41%, a Survivors [27] of 0 and a Weight change [28] of 6.2%. The Survivors [29] was 0, the Survivors [30] was 0 and the Partition coefficient [6] was 1.32. The Weight change [31] was -9%, the Survivors [32] was 5 and the Survivors [33] was 6. The Survivors [7] was 0, the T/C [34] was 166% and 66% and the T/C [8] was 329% and 229%.
Work on O=c1[nH]cc(F)c(=O)[nH]1 [FLUOROURACIL] yielded a Weight change [35] of -4%, an ILS at 200 mg/kg [36] of 79% and a Survivors [37] of 0. For the same molecule, the T/C [38] was 179% and 79%.
With O=P(N1CC1)(N1CC1)N1CC1 [TEPA] the ILS at 6 mg/kg [39] was 136%, the Survivors [40] was 0 and the Weight change [41] was -4%. For the same molecule, the T/C [42] was 236% and 136% and the Survivors [43] was 1.
With S=P(N1CC1)(N1CC1)N1CC1 [THIOTEPA] the ILS at 6 mg/kg [39] was 141%, the T/C [42] was 241% and 141% and the Survivors [30] was 0. It also gave a Partition coefficient [6] of 2.54.
